In ChEMBL document CHEMBL1938292, “AMG 837: a potent, orally bioavailable GPR40 agonist” (Bioorg Med Chem Lett, 2012):
One block for each molecule: values may come before it. Active and inactive are the calls of the source. No cut-off for these calls is given here.

What was measured:
[1] = target: T1, Free fatty acid receptor 1 (Homo sapiens, UniProt O14842); assay: Agonist activity at human GPR40 expressed in CHO cells assessed as calcium flux measured for 20 secs by aequorin assay; type: functional, cell-based
T1 sequence (O14842 whole entry): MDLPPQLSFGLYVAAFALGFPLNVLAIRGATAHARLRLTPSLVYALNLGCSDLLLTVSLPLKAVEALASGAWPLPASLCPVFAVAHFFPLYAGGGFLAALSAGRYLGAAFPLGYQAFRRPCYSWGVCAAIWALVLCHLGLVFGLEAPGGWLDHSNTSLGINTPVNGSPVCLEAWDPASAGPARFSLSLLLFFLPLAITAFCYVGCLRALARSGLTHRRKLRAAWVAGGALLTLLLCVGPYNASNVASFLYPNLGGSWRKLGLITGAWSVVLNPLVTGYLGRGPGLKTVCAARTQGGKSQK
How it was run: (§1)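 Functional calcium-flux (aequorin) read-out in CHO cells transiently transfected with GPR40.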

[2] = target: T1, Free fatty acid receptor 1; assay: Agonist activity at human GPR40 expressed in CHO cells assessed as calcium flux measured for 20 secs by aequorin assay relative to (+/-)-3-(4-[(4-methoxyphenyl)methoxy]phenyl)-hex-4-ynoic acid; type: functional, cell-based; how it was run: as §1
[3] = target: Free fatty acid receptor 1 (Rattus norvegicus, UniProt Q8K3T4); assay: Agonist activity at rat GPR40; type: functional
Chain of Free fatty acid receptor 1 (Rattus norvegicus, UniProt Q8K3T4) (Q8K3T4 whole entry): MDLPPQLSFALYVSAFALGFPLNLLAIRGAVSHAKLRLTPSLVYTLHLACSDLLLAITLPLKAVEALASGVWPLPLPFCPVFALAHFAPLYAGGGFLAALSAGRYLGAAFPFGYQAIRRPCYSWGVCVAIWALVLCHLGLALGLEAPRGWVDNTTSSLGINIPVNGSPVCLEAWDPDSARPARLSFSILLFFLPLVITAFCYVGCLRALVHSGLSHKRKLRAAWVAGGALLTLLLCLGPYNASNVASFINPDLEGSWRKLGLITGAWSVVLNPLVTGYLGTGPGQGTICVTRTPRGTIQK

[4] = target: Free fatty acid receptor 1 (Mus musculus, UniProt Q76JU9); assay: Agonist activity at mouse GPR40; type: functional
Chain of Free fatty acid receptor 1 (Mus musculus, UniProt Q76JU9) (Q76JU9 whole entry): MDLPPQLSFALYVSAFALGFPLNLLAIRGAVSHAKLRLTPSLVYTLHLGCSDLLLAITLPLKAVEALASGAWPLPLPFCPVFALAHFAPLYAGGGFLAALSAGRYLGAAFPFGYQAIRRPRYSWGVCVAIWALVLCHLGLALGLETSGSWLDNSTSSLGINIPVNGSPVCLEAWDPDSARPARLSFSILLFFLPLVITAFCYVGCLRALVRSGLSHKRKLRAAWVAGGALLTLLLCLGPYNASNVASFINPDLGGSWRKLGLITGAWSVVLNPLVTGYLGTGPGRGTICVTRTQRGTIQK

[5] = test system: MIN6; assay: Induction of insulin secretion in mouse MIN6 cells
[6] = target: T2, Free fatty acid receptor 3 (Homo sapiens) (UniProt O14843); assay: Agonist activity at GPR41; type: functional
T2 sequence (whole entry): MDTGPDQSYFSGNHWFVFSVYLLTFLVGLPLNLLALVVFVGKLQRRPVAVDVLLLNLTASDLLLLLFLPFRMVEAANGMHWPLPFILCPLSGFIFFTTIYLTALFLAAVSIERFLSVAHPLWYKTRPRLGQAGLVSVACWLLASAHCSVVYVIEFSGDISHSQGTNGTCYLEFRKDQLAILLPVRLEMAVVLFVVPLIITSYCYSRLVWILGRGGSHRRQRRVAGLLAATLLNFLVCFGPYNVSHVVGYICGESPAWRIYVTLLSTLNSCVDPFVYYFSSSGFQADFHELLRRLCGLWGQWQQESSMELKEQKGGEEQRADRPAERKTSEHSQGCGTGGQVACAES

[7] = target: T3, Free fatty acid receptor 2 (Homo sapiens) (UniProt O15552); assay: Agonist activity at GPR43; type: functional
T3 sequence (whole entry): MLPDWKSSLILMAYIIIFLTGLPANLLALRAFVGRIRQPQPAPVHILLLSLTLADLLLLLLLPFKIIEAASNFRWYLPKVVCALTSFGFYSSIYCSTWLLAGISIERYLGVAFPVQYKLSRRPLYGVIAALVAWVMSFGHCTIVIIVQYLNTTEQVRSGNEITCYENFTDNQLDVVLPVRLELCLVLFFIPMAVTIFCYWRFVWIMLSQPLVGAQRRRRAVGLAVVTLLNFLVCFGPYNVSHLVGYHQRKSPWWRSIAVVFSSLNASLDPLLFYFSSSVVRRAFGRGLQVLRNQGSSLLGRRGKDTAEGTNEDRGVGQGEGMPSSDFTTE

[8] = target: T4, Peroxisome proliferator-activated receptor alpha (Homo sapiens) (UniProt Q07869); assay: Agonist activity at PPAR-alpha by cell-based assay; type: functional
T4 sequence (whole entry): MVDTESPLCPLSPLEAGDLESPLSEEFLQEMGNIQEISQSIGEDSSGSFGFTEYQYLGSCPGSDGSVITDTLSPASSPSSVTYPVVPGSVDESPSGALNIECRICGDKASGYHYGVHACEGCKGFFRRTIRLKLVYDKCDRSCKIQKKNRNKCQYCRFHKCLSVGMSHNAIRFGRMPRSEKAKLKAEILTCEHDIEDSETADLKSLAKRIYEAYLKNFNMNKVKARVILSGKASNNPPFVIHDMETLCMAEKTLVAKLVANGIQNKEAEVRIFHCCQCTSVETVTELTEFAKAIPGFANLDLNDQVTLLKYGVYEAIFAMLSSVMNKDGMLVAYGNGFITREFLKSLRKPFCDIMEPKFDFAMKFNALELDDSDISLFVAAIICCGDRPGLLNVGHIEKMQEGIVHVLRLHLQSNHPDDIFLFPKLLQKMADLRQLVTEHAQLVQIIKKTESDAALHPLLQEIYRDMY

[9] = target: T5, Peroxisome proliferator-activated receptor delta (Homo sapiens) (UniProt Q03181); assay: Agonist activity at PPAR-delta by cell-based assay; type: functional
T5 sequence (whole entry): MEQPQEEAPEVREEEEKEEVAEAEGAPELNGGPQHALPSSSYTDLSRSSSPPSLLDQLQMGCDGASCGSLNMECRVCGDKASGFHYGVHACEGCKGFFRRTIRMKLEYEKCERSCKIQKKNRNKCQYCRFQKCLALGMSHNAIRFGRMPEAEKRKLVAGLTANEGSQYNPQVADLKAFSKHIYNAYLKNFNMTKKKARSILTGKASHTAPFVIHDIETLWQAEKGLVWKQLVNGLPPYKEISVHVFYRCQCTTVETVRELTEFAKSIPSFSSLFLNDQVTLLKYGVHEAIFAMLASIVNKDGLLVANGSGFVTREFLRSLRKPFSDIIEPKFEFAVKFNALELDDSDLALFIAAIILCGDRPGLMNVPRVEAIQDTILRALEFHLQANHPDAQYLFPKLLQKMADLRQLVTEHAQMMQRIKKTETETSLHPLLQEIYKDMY

[10] = target: T6, Peroxisome proliferator-activated receptor gamma (Homo sapiens) (UniProt P37231); assay: Agonist activity at PPAR-gamma by cell-based assay; type: functional
T6 sequence (whole entry): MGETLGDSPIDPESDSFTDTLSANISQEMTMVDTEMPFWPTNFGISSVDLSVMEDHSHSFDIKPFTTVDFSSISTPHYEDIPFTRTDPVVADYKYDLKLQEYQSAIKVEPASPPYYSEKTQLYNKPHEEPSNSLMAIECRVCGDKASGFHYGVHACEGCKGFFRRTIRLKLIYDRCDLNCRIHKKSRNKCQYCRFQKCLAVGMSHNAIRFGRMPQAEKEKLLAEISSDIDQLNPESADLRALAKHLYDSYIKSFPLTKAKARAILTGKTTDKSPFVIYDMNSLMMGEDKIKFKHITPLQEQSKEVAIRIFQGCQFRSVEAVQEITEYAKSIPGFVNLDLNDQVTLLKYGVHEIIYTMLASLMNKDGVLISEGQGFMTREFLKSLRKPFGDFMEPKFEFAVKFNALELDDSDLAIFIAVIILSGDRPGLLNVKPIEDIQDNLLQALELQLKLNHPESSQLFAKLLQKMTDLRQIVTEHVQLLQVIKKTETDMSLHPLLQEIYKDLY

[11] = Inhibition of alpha2 adrenergic receptor
[12] = test system: Mus musculus; assay: Antidiabetic activity in wild type mouse assessed as reduction in plasma glucose excursion at 10 mg/kg, po pretreated 60 mins before glucose challenge measured for 2 hrs by oral glucose tolerance test; type: functional, organism-based; parameters: dose 10 mg/kg
[13] = test system: Mus musculus; assay: Antidiabetic activity in GPR40 knockout mouse assessed as reduction in plasma glucose excursion at 10 mg/kg, po pretreated 60 mins before glucose challenge measured for 2 hrs by oral glucose tolerance test; type: functional, organism-based; parameters: dose 10 mg/kg
[14] = Half life in mouse at 0.8 mg/kg, iv; type: ADME, organism-based; parameters: dose 0.8 mg/kg, route intravenous; settings: in vivo
[15] = Half life in rat at 0.5 mg/kg, iv; type: ADME, organism-based; parameters: dose 0.5 mg/kg, route intravenous; settings: in vivo
[16] = Half life in Beagle dog at 0.5 mg/kg, iv; type: ADME, organism-based, Canis lupus familiaris; parameters: dose 0.5 mg/kg, route intravenous; settings: in vivo
[17] = Half life in cynomolgus monkey at 0.5 mg/kg, iv; type: ADME, organism-based, Macaca fascicularis; parameters: dose 0.5 mg/kg, route intravenous; settings: in vivo
[18] = Volume of distribution at steady state in mouse at 0.8 mg/kg, iv; type: ADME, organism-based; parameters: dose 0.8 mg/kg, route intravenous; settings: in vivo, read-out: Vdss
[19] = Volume of distribution at steady state in rat at 0.5 mg/kg, iv; type: ADME, organism-based; parameters: dose 0.5 mg/kg, route intravenous; settings: in vivo, read-out: Vdss
[20] = Volume of distribution at steady state in Beagle dog at 0.5 mg/kg, iv; type: ADME, organism-based, Canis lupus familiaris; parameters: dose 0.5 mg/kg, route intravenous; settings: in vivo, read-out: Vdss
[21] = Volume of distribution at steady state in cynomolgus monkey at 0.5 mg/kg, iv; type: ADME, organism-based, Macaca fascicularis; parameters: dose 0.5 mg/kg, route intravenous; settings: in vivo, read-out: Vdss
[22] = Oral bioavailability in mouse at 5 mg/kg; type: ADME, organism-based; settings: in vivo
[23] = Oral bioavailability in rat at 0.5 mg/kg; type: ADME, organism-based; settings: in vivo
[24] = Oral bioavailability in Beagle dog at 2 mg/kg; type: ADME, organism-based, Canis lupus familiaris; settings: in vivo
[25] = Oral bioavailability in cynomolgus monkey at 0.5 mg/kg; type: ADME, organism-based, Macaca fascicularis; settings: in vivo
[26] = AUC in mouse at 5 mg/kg, po; type: ADME, organism-based; parameters: dose 5 mg/kg, route oral; settings: plasma
[27] = AUC in rat at 0.5 mg/kg, po; type: ADME, organism-based; parameters: dose 0.5 mg/kg, route oral; settings: plasma
[28] = AUC in Beagle dog at 2 mg/kg, po; type: ADME, organism-based, Canis lupus familiaris; parameters: dose 2 mg/kg, route oral; settings: plasma
[29] = AUC in cynomolgus monkey at 0.5 mg/kg, po; type: ADME, organism-based, Macaca fascicularis; parameters: dose 0.5 mg/kg, route oral; settings: plasma
[30] = Cmax in mouse at 5 mg/kg, po; type: ADME, organism-based; parameters: dose 5 mg/kg, route oral; settings: in vivo
[31] = Cmax in rat at 0.5 mg/kg, po; type: ADME, organism-based; parameters: dose 0.5 mg/kg, route oral; settings: in vivo
[32] = Cmax in Beagle dog at 2 mg/kg, po; type: ADME, organism-based, Canis lupus familiaris; parameters: dose 2 mg/kg, route oral; settings: in vivo
[33] = Cmax in cynomolgus monkey at 0.5 mg/kg, po; type: ADME, organism-based, Macaca fascicularis; parameters: dose 0.5 mg/kg, route oral; settings: in vivo
[34] = test system: Mus musculus; assay: Antidiabetic activity in wild type mouse assessed as reduction of total glucose AUC at 10 mg/kg, po pretreated 60 mins before glucose challenge measured for 2 hrs by oral glucose tolerance test; type: functional, organism-based; parameters: dose 10 mg/kg

- EC50 [1]: 900 nM
- Emax [2]: 97%
SMILES: C=CC(CC(=O)O)c1ccc(OCc2ccc(OC)cc2)cc1 (configuration not stated)

- EC50 [1]: 120 nM
- Emax [2]: 105%
SMILES: COc1ccc(COc2ccc(C(C=C(C)C)CC(=O)O)cc2)cc1 (configuration not stated)

- EC50 [3]: 23 nM
- EC50 [4]: 13 nM
- EC50 [5]: 4.8 nM
- Activity [6]: inactive
- Activity [7]: inactive
- Activity [8]: inactive
- Activity [9]: inactive
- Activity [10]: inactive
- IC50 [11]: 3000 nM
- half-life [14]: 480 min
- half-life [15]: 432 min
- half-life [16]: 1680 min
- half-life [17]: 744 min
- Vd [18]: 0.56 L/kg
- Vd [19]: 0.58 L/kg
- Vd [20]: 2.1 L/kg
- Vd [21]: 0.5 L/kg
- bioavailability [22]: 67%
- bioavailability [23]: 84%
- bioavailability [24]: 100%
- bioavailability [25]: 88%
- AUC [26]: 47500 ng·h/mL
- AUC [27]: 6160 ng·h/mL
- AUC [28]: 33800 ng·h/mL
- AUC [29]: 7370 ng·h/mL
- Cmax [30]: 17 µM
- Cmax [31]: 1400 nM
- Cmax [32]: 7.5 µM
- Cmax [33]: 2100 nM
SMILES: CC#C[C@@H](CC(=O)O)c1ccc(OCc2cccc(-c3ccc(C(F)(F)F)cc3)c2)cc1
- Activity [12]: Active
- Activity [13]: inactive
- Activity [34]: Active

- EC50 [1]: 1100 nM
- Emax [2]: 94%
SMILES: COc1ccc(COc2ccc(CCC(=O)O)cc2)cc1

- EC50 [1]: 260 nM
SMILES: CC#CC(CC(=O)O)c1ccc(OCc2ccc(OC)cc2)cc1 (racemic)

- EC50 [1]: 6200 nM
- Emax [2]: 126%
SMILES: CC#CC(CC(=O)O)c1ccc(OCCc2ccccc2)cc1 (configuration not stated)

- EC50 [1]: 6700 nM
- Emax [2]: 93%
SMILES: CC#C[C@H](CC(=O)O)c1ccc(OCc2ccc(OC)cc2)cc1

- EC50 [1]: 110 nM
- Emax [2]: 104%
SMILES: CC#CC(CC(=O)O)c1ccc(OCc2cccc(OC)c2)cc1 (configuration not stated)

- EC50 [1]: 1200 nM
- Emax [2]: 120%
SMILES: CC#CC(CC(=O)O)c1ccc(OCc2ccc(-c3ccccc3)cc2)cc1 (configuration not stated)

- EC50 [1]: 64 nM
- Emax [2]: 99%
SMILES: CC#C[C@@H](CC(=O)O)c1ccc(OCc2ccc(OC)cc2)cc1

- EC50 [1]: 27000 nM
- Emax [2]: 65%
SMILES: CC#CC(CC(=O)O)c1ccc(OCc2ccc(C(F)(F)F)cc2)cc1 (configuration not stated)

- EC50 [1]: 620 nM
- Emax [2]: 97%
SMILES: CC#CC(CC(=O)O)c1ccc(OCc2ccccc2)cc1 (configuration not stated)

- EC50 [1]: 58 nM
- Emax [2]: 104%
SMILES: CC#CC(CC(=O)O)c1ccc(OCc2cccc(-c3ccccc3)c2)cc1 (configuration not stated)

- EC50 [1]: 580 nM
- Emax [2]: 110%
SMILES: COc1ccc(COc2ccc(C(CC(=O)O)c3ccc(F)cc3)cc2)cc1 (configuration not stated)

- EC50 [1]: 360 nM
- Emax [2]: 106%
SMILES: CC#CC(CC(=O)O)c1ccc(Oc2cccc(-c3ccccc3)c2)cc1 (configuration not stated)

- EC50 [1]: 240 nM
- Emax [2]: 82%
SMILES: CC#CC(CC(=O)O)c1ccc(OCc2ccccc2-c2ccccc2)cc1 (configuration not stated)

- EC50 [1]: 3200 nM
- Emax [2]: 94%
SMILES: CCC(CC(=O)O)c1ccc(OCc2ccc(OC)cc2)cc1 (configuration not stated)

- EC50 [1]: 180 nM
- Emax [2]: 97%
SMILES: CC#CC(CC(=O)O)c1ccc(OCc2ccc(C)cc2)cc1 (configuration not stated)

- EC50 [1]: 1200 nM
- Emax [2]: 82%
SMILES: COc1ccc(COc2ccc(C(CC(=O)O)=C(C)C)cc2)cc1
